# In the library only some 2.3% were active in any assay of this set; here they are far more common.
# TRPC4 agonist: activators of mouse TRPC4 channel; hit rate 0.49% among 310,000; B-score at 10 µM; AID 2237; HEK293 TRPC4beta/mu-opioid, Fluo4 calcium fluorescence; hits give high values; Q9QUQ5;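 active = B-score above 5 SD of library B-scores, and initial fluorescence ratio not above library mean plus 5 SD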;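 also: positive B-score marks a calcium rise read as TRPC4 activation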
#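 Material: TRPC4beta and mu-opioid receptor HEK293 stable cells | Incubation: 45 min room-temperature Fluo4 loading, 110 s read | Detection: Kinetic Fluo4 calcium fluorescence | Measure: Integrated baseline-normalised fluorescence ratio, converted to per-well B score | Benchmarks: Low control buffer alone, high control maximal DAMGO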
# TRPC4 potent: allosterically enhances the mouse TRPC4 cation channel | Q9QUQ5 | HEK293 TRPC4beta/mu-opioid, DAMGO EC20, Fluo-4 Ca2+ flux; hits give high values | B-score at 10 µM | hit rate 0.42% among 310,000 | AID 2227;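 active = B-score of calcium response area above 5 SD of library B-scores, with initial fluorescence ratio within 5 SD of library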;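 also: B-score of integrated fluorescence ratio over time as area under calcium response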
# TRPC4 block: TRPC4 (mouse) channel inhibition | B-score at 10 µM | Q9QUQ5 | AID 2247 | hit rate 0.39% among 300,000 | HEK293 TRPC4beta/mu-opioid, DAMGO-evoked Fluo4 calcium flux; hits give low values;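 active = B-score over 3 SD under the library average, no early fluorescence shift, positive overall ratio signal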
#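 Material: HEK293 cells with stable TRPC4beta plus mu-opioid receptor expression / Probe or stimulus: DAMGO in two steps, submaximal then maximal / Compound: single concentration per test compound / Technique: kinetic Fluo4 fluorescence imaging of calcium influx / Read-out: per-well B score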
# TRPC6 activator: activates the mouse TRPC6 cation channel. B-score at 10 µM. Q61143. hit rate 0.13% among 310,000. AID 2550. HEK293-TRPC6 membrane potential dye fluorescence; hits give high values;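 active = B-score of the integrated fluorescence ratio above library mean plus 3 SD, and starting fluorescence ratio within library mean plus 5 SD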;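 also: higher score means more depolarization so channel activation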
# TRPC6 inhibitor: inhibitors of mouse TRPC6 channel; Q61143; HEK293-TRPC6, membrane potential dye, ACh-evoked depolarization; hits give low values; B-score at 10 µM; hit rate 1.1% among 310,000; AID 2553;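 active = B-score under library mean minus 3 SD, initial fluorescence not abnormally high, positive integrated signal ratio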;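 also: B-score derived from integrated fluorescence ratio over the kinetic read; more negative B-score means stronger inhibition of depolarization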
# FID counter: counter-screen for HCV NS3 helicase inhibitors: DNA intercalator displacement; AID 1845; hit rate 0.17% among 290,000; DNA fluorescent intercalator displacement, fluorescence; inhibition, % at 7.9 µM; in the data active = inhibition above about 37%;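 also: 0% = vehicle and 100% = reference compound; higher means more ethidium bromide displaced from hairpin DNA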
# TRPC4 spec 2: second selectivity test of TRPC6 inhibitors: effect on mouse TRPC4 | shares compounds with TRPC6 inhibitor | HEK293 TRPC4/MOR, membrane potential dye fluorescence; channel activated by saturating DAMGO dose | inhibition, % at 10 µM | hit rate 42% among 920;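 active = compounds whose fluorescence signal differed from control wells by over 3 SD, either direction, in both duplicate plates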
# TRPC4 spec: selectivity of TRPC6 inhibitors: effect on mouse TRPC4; shares compounds with TRPC6 inhibitor; HEK293 TRPC4/mu-opioid, membrane potential fluorescence; activity change, negative = inhibition, % at 10 µM; hit rate 61% among 920; AID 2777;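 active = rise or fall in signal beyond 3 SD of buffer-only wells in both replicate plates, either sign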;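 also: integrated kinetic ratio of fluorescence range over baseline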
# HEK293 MPD ctr 2-1: second check of TRPC6 inhibitor effects in parental HEK293 cells. hit rate 31% among 920. shares compounds with TRPC6 inhibitor. parental HEK293 membrane potential dye fluorescence; maximal acetylcholine challenge after compound addition. signal change vs control, % at 10 µM;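 active = membrane potential signal moving either way by over 3 SD of the maximum-effect control, in both duplicate plates, meaning non-specific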
# HEK293 MPD ctr-1: counter-screen for TRPC6 inhibitors: effect in parental HEK293 cells; membrane potential signal change, % at 10 µM; shares compounds with TRPC6 inhibitor; hit rate 60% among 920; parental HEK293 membrane potential dye fluorescence;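 active = membrane potential signal shifting up or down by more than 3 SD of buffer-only wells, on both duplicate plates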
# HEK293 MPD ctr-2: counter-screen for TRPC6 modulators: effect in parental HEK293 cells. shares compounds with TRPC6 inhibitor. membrane potential dye fluorescence. membrane potential signal change, % at 10 µM. hit rate 51% among 2,400. AID 488924;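 active = membrane potential signal moves up or down beyond 5 SD from buffer-only wells, on both duplicate plates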
# HEK293 MPD ctr 2-2: second check of TRPC6 modulator effects in parental HEK293 cells | hit rate 14% among 2,400 | shares compounds with TRPC6 inhibitor | inhibition, % at 10 µM | membrane potential dye fluorescence; after compound, maximal acetylcholine stimulation;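 active = membrane potential signal drops by more than 5 SD from the mean control signal, in both duplicate plates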;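 also: plate controls were acetylcholine ECmax control wells for no effect and buffer only wells for full effect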
# TRPC4 ctr mod: selectivity of TRPC6 modulators against mouse TRPC4; shares compounds with TRPC6 inhibitor; HEK293 TRPC4/mu-opioid, membrane potential fluorescence; percent change from control (negative = decrease, positive = increase), % at 10 µM; hit rate 69% among 2,400;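 active = membrane potential signal moved up or down beyond 5 SD of buffer control wells, in both duplicate plates, actives on both sides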;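 also: plate controls were assay buffer wells for no effect and DAMGO maximal-effect wells for full effect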
# TRPC4 ctr inh 2: second check of whether TRPC6 modulators also affect mouse TRPC4. inhibition, % at 10 µM. shares compounds with TRPC6 inhibitor. AID 488928. HEK293 TRPC4/mu-opioid, membrane potential dye fluorescence; stimulated with maximal-effect DAMGO. hit rate 55% among 2,400;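 active = drop in membrane potential signal beyond 5 SD of the control wells in both duplicate plates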;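 also: TRPC4 counter screen for TRPC6 hits run under conditions tuned for TRPC6 not TRPC4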
# TRPC6 inh conf: mouse TRPC6 inhibitor confirmation; shares compounds with TRPC6 inhibitor; HEK293-TRPC6, membrane potential dye, ACh-evoked depolarization; inhibition, % at 10 µM; hit rate 43% among 3,300; AID 488960;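 active = fluorescence ratio falls more than 5 SD below the full-stimulation control mean, in both duplicate runs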;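 also: integrated fluorescence ratio of peak minus minimum over baseline after agonist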
# TRPC6 act confirm: mouse TRPC6 activator confirmation; HEK293-TRPC6 membrane potential dye fluorescence, FDSS; AID 488961; shares compounds with TRPC6 inhibitor; hit rate 11% among 2,800; activation, % at 10 µM;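 active = ratio signal rise beyond 5 SD above unstimulated control wells' mean, seen in both duplicate runs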;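 also: plate controls were buffer EC0 wells for no effect and acetylcholine ECmax response for full effect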
# The depositor's hits bear a star; i = inactive; / = no result given.
SMILES,TRPC4 agonist,TRPC4 potent,TRPC4 block,TRPC6 activator,TRPC6 inhibitor,FID counter,HEK293 MPD ctr-2,HEK293 MPD ctr 2-2,TRPC4 ctr mod,TRPC4 ctr inh 2,TRPC6 inh conf,TRPC6 act confirm,others
Cc1ccc(N(C)C(=O)c2cc(S(=O)(=O)N3CCCC3)cn2C)cc1,i,i,i,i,i,-24,/,/,/,/,/,/,
CCC[N+](CC#Cc1ccccc1)(CCC)CC(=O)OC,i,i,i,i,i,-1,/,/,/,/,/,/,
O=c1c2ccccc2sc2ccc(NCCCN3CCOCC3)cc12,i,i,i,34*,i,/,940%*,i,190%*,80%*,/,365%*,
O=C(Cc1ccc(S(=O)(=O)N2CCOCC2)s1)Oc1ccc(F)cc1,i,i,i,i,i,/,/,/,/,/,/,/,
CCOc1ccc2c(c1)C(C)=CC(C)(C)N2C(=O)Nc1ccccc1F,i,i,i,i,i,-5,/,/,/,/,/,/,
CCc1cc(-c2[nH]ncc2-c2ccc3c(c2)OCO3)c(O)cc1O,i,i,i,i,-5.3*,-6,i,i,i,70%*,65%*,i,
Cc1ccn2c(=O)c(C(=O)NCCCN3CCCCC3C)c(O)nc2c1 (configuration not stated),i,i,i,i,-5.3*,-4,-274%*,70%*,-44%*,56%*,76%*,i,
Cc1cc(N2CCCC2)nc2ccc(NC(=S)NCCCN3CCC(C)CC3)cc12,i,i,i,i,-7.2*,47*,/,/,/,/,i,i,TRPC4 spec 2=76%*;TRPC4 spec=-14%*;HEK293 MPD ctr 2-1=18%*;HEK293 MPD ctr-1=-192%*
Cc1ccccc1-c1nc(CS(=O)CC(=O)NCc2ccccn2)c(C)o1 (configuration not stated),i,i,i,i,i,-36,/,/,/,/,/,/,
Cc1cc(C)n2[nH]c(=O)c(N=Nc3ccccc3)c2n1,i,i,i,i,-7.4*,0,/,/,/,/,i,i,TRPC4 spec 2=i;TRPC4 spec=-24%*;HEK293 MPD ctr 2-1=i;HEK293 MPD ctr-1=-388%*
COCCN(C(=O)c1ccccc1F)c1nnc(-c2ccc(OC)cc2)s1,i,i,i,i,i,-37,/,/,/,/,/,/,
COC(=O)c1ccc(N2CCN(C)CC2)c(NC(=O)c2ccc(Br)o2)c1,142*,i,i,i,-6.7*,1,-268%*,82%*,-38%*,94%*,74%*,i,
N=c1n(Cc2ccccc2)c2ccccc2n1CC(O)COc1ccccc1 (configuration not stated),56*,i,i,i,-9.9*,32,/,/,/,/,63%*,/,TRPC4 spec 2=-6.5%*;TRPC4 spec=56%*;HEK293 MPD ctr 2-1=i;HEK293 MPD ctr-1=14%*

# Screening data from PubChem BioAssay.
